According to ChEMBL document CHEMBL1806473, “Structure-based optimization of click-based histone deacetylase inhibitors” (Eur J Med Chem, 2011):

Key:
RPMI-8226 = assay: Antiproliferative activity against human RPMI8226 cells by SRB assay; type: functional
In short: (§1)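 Tested in the NCI in vitro human tumor cell line screen, run by the National Cancer Institute. Each compound was given at five concentrations (100, 10, 1.0, 0.1 and 0.01 μM). GI50 is the drug concentration that reduces growth of treated cells to half that of control cells during drug incubation, judged from the SRB signal.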

NCI-H322M = assay: Antiproliferative activity against human NCI-H322M cells by SRB assay; type: functional; in short: as §1
NCI-H522 = assay: Antiproliferative activity against human NCI-H522 cells by SRB assay; type: functional; in short: as §1
HCC 2998 [1] = assay: Antiproliferative activity against human HCC2998 cells by SRB assay; type: functional; in short: as §1
HCT-116 = assay: Antiproliferative activity against human HCT116 cells by SRB assay; type: functional; in short: as §1
HT-29 [2] = assay: Antiproliferative activity against human HT-29 cells by SRB assay; type: functional; in short: as §1
SF-268 = assay: Antiproliferative activity against human SF268 cells by SRB assay; type: functional; in short: as §1
SF-295 [3] = assay: Antiproliferative activity against human SF295 cells by SRB assay; type: functional; in short: as §1
SF-539 [4] = assay: Antiproliferative activity against human SF539 cells by SRB assay; type: functional; in short: as §1
SNB-75 [5] = assay: Antiproliferative activity against human SNB75 cells by SRB assay; type: functional
In short: (§2)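 Cell growth was tested in the NIH in vitro disease-oriented human tumor cell line screen, which NCI ran for these compounds. Compounds were tested at five concentrations (100, 10, 1.0, 0.1 and 0.01 μM), and growth was read by SRB signal. GI50 is the drug concentration that reduces growth of treated cells to half that of control cells during drug incubation.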

LOX IMVI = assay: Antiproliferative activity against human LOXIMVI cells by SRB assay; type: functional; in short: as §1
SK-MEL-2 [6] = assay: Antiproliferative activity against human SK-MEL-2 cells by SRB assay; type: functional; in short: as §1
SK-MEL-28 [7] = assay: Antiproliferative activity against human SK-MEL-28 cells by SRB assay; type: functional; in short: as §1
SK-MEL-5 = assay: Antiproliferative activity against human SK-MEL-5 cells by SRB assay; type: functional; in short: as §1
UACC-62 [8] = assay: Antiproliferative activity against human UACC62 cells by SRB assay; type: functional; in short: as §2
OVCAR-3 [9] = assay: Antiproliferative activity against human OVCAR3 cells by SRB assay; type: functional; in short: as §1
OVCAR-8 [10] = assay: Antiproliferative activity against human OVCAR8 cells by SRB assay; type: functional; in short: as §1
NCI/ADR-RES [11] = assay: Antiproliferative activity against human NCI/ADR-RES cells by SRB assay; type: functional; in short: as §1
SN12C [12] = assay: Antiproliferative activity against human SN12C cells by SRB assay; type: functional; in short: as §1
UO-31 = assay: Antiproliferative activity against human UO31 cells by SRB assay; type: functional; in short: as §2
MCF7 [13] = assay: Antiproliferative activity against human MCF7 cells by SRB assay; type: functional; in short: as §1
[14] = Antiproliferative activity against human Hs 578T cells by SRB assay; type: functional; in short: as §1
BT-549 = assay: Antiproliferative activity against human BT549 cells by SRB assay; type: functional; in short: as §1
T47D = assay: Antiproliferative activity against human T47D cells by SRB assay; type: functional; in short: as §2
MDA-MB-468 = assay: Antiproliferative activity against human MDA-MB-468 cells by SRB assay; type: functional; in short: as §1
HL-60(TB) = assay: Cytotoxicity against human HL-60(TB) cells; type: cell-based
MOLT-4 = assay: Cytotoxicity against human MOLT4 cells; type: cell-based
SR = assay: Cytotoxicity against human SR cells; type: cell-based
In short: (§3)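 Screened by NCI in its in vitro disease-oriented human tumour cell line panel. Compounds tested at five concentrations (100, 10, 1.0, 0.1 and 0.01 μM). Growth read by sulforhodamine B (SRB) signal. GI50 is the concentration reducing growth of treated cells to half that of control cells during the drug incubation.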

A549 = assay: Cytotoxicity against human A549 cells; type: cell-based
In short: (§4)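 Tested in the NCI in vitro disease-oriented human tumour cell line screen, with screening performed by NCI. Growth was read by SRB signal over the drug incubation period at five concentrations: 100, 10, 1.0, 0.1 and 0.01 μM. GI50 is the concentration that reduces growth of treated cells to half that of control cells.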

EKVX = assay: Cytotoxicity against human EKVX cells; type: cell-based; in short: as §4
HOP-62 = assay: Cytotoxicity against human HOP62 cells; type: cell-based; in short: as §4
NCI-H226 = assay: Cytotoxicity against human NCI-H226 cells; type: cell-based
NCI-H460 = assay: Cytotoxicity against human NCI-H460 cells; type: cell-based
HCC 2998 [15] = assay: Cytotoxicity against human HCC2998 cells; type: cell-based; in short: as §4
HT-29 [16] = assay: Cytotoxicity against human HT-29 cells; type: cell-based; in short: as §4
KM12 = assay: Cytotoxicity against human KM12 cells; type: cell-based
SW-620 = assay: Cytotoxicity against human SW620 cells; type: cell-based; in short: as §3
SF-295 [17] = assay: Cytotoxicity against human SF295 cells; type: cell-based; in short: as §4
SF-539 [18] = assay: Cytotoxicity against human SF539 cells; type: cell-based; in short: as §4
SNB-19 = assay: Cytotoxicity against human SNB19 cells; type: cell-based; in short: as §3
SNB-75 [19] = assay: Cytotoxicity against human SNB75 cells; type: cell-based; in short: as §3
U-251 = assay: Cytotoxicity against human U251 cells; type: cell-based; in short: as §3
SK-MEL-2 [20] = assay: Cytotoxicity against human SK-MEL-2 cells; type: cell-based; in short: as §4
SK-MEL-28 [21] = assay: Cytotoxicity against human SK-MEL-28 cells; type: cell-based
UACC-62 [22] = assay: Cytotoxicity against human UACC62 cells; type: cell-based; in short: as §3
OVCAR-3 [23] = assay: Cytotoxicity against human OVCAR3 cells; type: cell-based; in short: as §4
OVCAR-8 [24] = assay: Cytotoxicity against human OVCAR8 cells; type: cell-based
NCI/ADR-RES [25] = assay: Cytotoxicity against human NCI/ADR-RES cells; type: cell-based; in short: as §4
SK-OV-3 = assay: Cytotoxicity against human SKOV3 cells; type: cell-based
786-0 = assay: Cytotoxicity against human 786-0 cells; type: cell-based
ACHN = assay: Cytotoxicity against human ACHN cells; type: cell-based
CAKI-1 = assay: Cytotoxicity against human Caki1 cells; type: cell-based
SN12C [26] = assay: Cytotoxicity against human SN12C cells; type: cell-based; in short: as §3
PC-3 = assay: Cytotoxicity against human PC3 cells; type: cell-based
MCF7 [27] = assay: Cytotoxicity against human MCF7 cells; type: cell-based
MDA-MB-231 = assay: Cytotoxicity against human MDA-MB-231 cells; type: functional; in short: as §4
[28] = Cytotoxicity against human Hs 578T cells; type: cell-based

Compound: O=C(/C=C/c1cn(C(/C=C/c2ccccc2)Cc2ccccc2)nn1)NO (configuration not stated)
- GI50 (RPMI-8226): 743 nM
- GI50 (NCI-H322M): 1370 nM
- GI50 (NCI-H522): 386 nM
- GI50 (HCC 2998 [1]): 1240 nM
- GI50 (HCT-116): 382 nM
- GI50 (HT-29 [2]): 547 nM
- GI50 (SF-268): 1220 nM
- GI50 (SF-295 [3]): 291 nM
- GI50 (SF-539 [4]): 1140 nM
- GI50 (SNB-75 [5]): 258 nM
- GI50 (LOX IMVI): 521 nM
- GI50 (SK-MEL-2 [6]): 1890 nM
- GI50 (SK-MEL-28 [7]): 1300 nM
- GI50 (SK-MEL-5): 879 nM
- GI50 (UACC-62 [8]): 898 nM
- GI50 (OVCAR-3 [9]): 1160 nM
- GI50 (OVCAR-8 [10]): 630 nM
- GI50 (NCI/ADR-RES [11]): 342 nM
- GI50 (SN12C [12]): 2340 nM
- GI50 (UO-31): 650 nM
- GI50 (MCF7 [13]): 1210 nM
- GI50 [14]: 934 nM
- GI50 (BT-549): 1620 nM
- GI50 (T47D): 411 nM
- GI50 (MDA-MB-468): 1520 nM
- LC50 (HL-60(TB)): > 100000 nM
- LC50 (MOLT-4): > 100000 nM
- LC50 (SR): > 100000 nM
- LC50 (A549): 64600 nM
- LC50 (EKVX): 87400 nM
- LC50 (HOP-62): 18300 nM
- LC50 (NCI-H226): 46800 nM
- LC50 (NCI-H460): 27200 nM
- LC50 (HCC 2998 [15]): 6120 nM
- LC50 (HT-29 [16]): > 100000 nM
- LC50 (KM12): 34200 nM
- LC50 (SW-620): 13600 nM
- LC50 (SF-295 [17]): 6560 nM
- LC50 (SF-539 [18]): 6910 nM
- LC50 (SNB-19): 18800 nM
- LC50 (SNB-75 [19]): 9830 nM
- LC50 (U-251): 5840 nM
- LC50 (SK-MEL-2 [20]): 49200 nM
- LC50 (SK-MEL-28 [21]): 9400 nM
- LC50 (UACC-62 [22]): 6340 nM
- LC50 (OVCAR-3 [23]): 8700 nM
- LC50 (OVCAR-8 [24]): > 100000 nM
- LC50 (NCI/ADR-RES [25]): > 100000 nM
- LC50 (SK-OV-3): 13300 nM
- LC50 (786-0): 6450 nM
- LC50 (ACHN): 13700 nM
- LC50 (CAKI-1): 6250 nM
- LC50 (SN12C [26]): > 100000 nM
- LC50 (PC-3): > 100000 nM
- LC50 (MCF7 [27]): 93200 nM
- LC50 (MDA-MB-231): 53900 nM
- LC50 [28]: 74600 nM

Compound: CC(/C=C/c1ccccc1)n1cc(/C=C/C(=O)NO)nn1 (configuration not stated)
- GI50 (RPMI-8226): 407 nM
- GI50 (NCI-H322M): 1280 nM
- GI50 (NCI-H522): 173 nM
- GI50 (HCC 2998 [1]): 927 nM
- GI50 (HCT-116): 341 nM
- GI50 (HT-29 [2]): 325 nM
- GI50 (SF-268): 1510 nM
- GI50 (SF-295 [3]): 1060 nM
- GI50 (SF-539 [4]): 934 nM
- GI50 (SNB-75 [5]): 924 nM
- GI50 (LOX IMVI): 438 nM
- GI50 (SK-MEL-2 [6]): 614 nM
- GI50 (SK-MEL-28 [7]): 819 nM
- GI50 (SK-MEL-5): 573 nM
- GI50 (UACC-62 [8]): 524 nM
- GI50 (OVCAR-3 [9]): 1130 nM
- GI50 (OVCAR-8 [10]): 232 nM
- GI50 (SN12C [12]): 1290 nM
- GI50 (UO-31): 549 nM
- GI50 (MCF7 [13]): 1160 nM
- GI50 [14]: 692 nM
- GI50 (BT-549): 2110 nM
- GI50 (T47D): 667 nM
- GI50 (MDA-MB-468): 299 nM
- LC50 (HL-60(TB)): > 100000 nM
- LC50 (MOLT-4): > 100000 nM
- LC50 (SR): > 100000 nM
- LC50 (A549): > 100000 nM
- LC50 (EKVX): > 100000 nM
- LC50 (HOP-62): 48200 nM
- LC50 (NCI-H226): 71400 nM
- LC50 (NCI-H460): 42700 nM
- LC50 (HCC 2998 [15]): 6910 nM
- LC50 (HT-29 [16]): 33900 nM
- LC50 (KM12): 6820 nM
- LC50 (SW-620): 5150 nM
- LC50 (SF-295 [17]): > 100000 nM
- LC50 (SF-539 [18]): 4610 nM
- LC50 (SNB-19): 37600 nM
- LC50 (SNB-75 [19]): 33900 nM
- LC50 (U-251): 4500 nM
- LC50 (SK-MEL-2 [20]): 37000 nM
- LC50 (SK-MEL-28 [21]): 24500 nM
- LC50 (UACC-62 [22]): 7990 nM
- LC50 (OVCAR-3 [23]): 7330 nM
- LC50 (OVCAR-8 [24]): 6910 nM
- LC50 (SK-OV-3): 21800 nM
- LC50 (786-0): 9030 nM
- LC50 (ACHN): 5860 nM
- LC50 (CAKI-1): 34700 nM
- LC50 (SN12C [26]): > 100000 nM
- LC50 (PC-3): > 100000 nM
- LC50 (MCF7 [27]): > 100000 nM
- LC50 (MDA-MB-231): > 100000 nM
- LC50 [28]: > 100000 nM
